The text below walks through data of ChEMBL document CHEMBL2016534 (ACS Med Chem Lett, 2011).

Data set [1] addresses T1, Phosphatidylinositol 4,5-bisphosphate 3-kinase catalytic subunit alpha isoform (Homo sapiens, UniProt P42336). Briefly: Inhibition of PI3Kalpha.
A short description of data set [2]: Metabolic stability in human liver microsomes assessed as extraction ratio. Format: ADME, Microsome. The note with it: read-out: ERH. In a few lines: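 Human liver microsome CLint scaled up with liver physiology parameters (mg HLM/g liver, g liver/kg body weight) to mL/min/kg. Predicted hepatic clearance (CLH, mL/min/kg) then calculated by the well-stirred model. Extraction ratio taken as predicted CLH divided by hepatic blood flow (QH).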

Data set [3] concerns the target T2, Phosphatidylinositol 4,5-bisphosphate 3-kinase catalytic subunit delta isoform (Homo sapiens) (UniProt O00329).
T2 sequence (whole entry): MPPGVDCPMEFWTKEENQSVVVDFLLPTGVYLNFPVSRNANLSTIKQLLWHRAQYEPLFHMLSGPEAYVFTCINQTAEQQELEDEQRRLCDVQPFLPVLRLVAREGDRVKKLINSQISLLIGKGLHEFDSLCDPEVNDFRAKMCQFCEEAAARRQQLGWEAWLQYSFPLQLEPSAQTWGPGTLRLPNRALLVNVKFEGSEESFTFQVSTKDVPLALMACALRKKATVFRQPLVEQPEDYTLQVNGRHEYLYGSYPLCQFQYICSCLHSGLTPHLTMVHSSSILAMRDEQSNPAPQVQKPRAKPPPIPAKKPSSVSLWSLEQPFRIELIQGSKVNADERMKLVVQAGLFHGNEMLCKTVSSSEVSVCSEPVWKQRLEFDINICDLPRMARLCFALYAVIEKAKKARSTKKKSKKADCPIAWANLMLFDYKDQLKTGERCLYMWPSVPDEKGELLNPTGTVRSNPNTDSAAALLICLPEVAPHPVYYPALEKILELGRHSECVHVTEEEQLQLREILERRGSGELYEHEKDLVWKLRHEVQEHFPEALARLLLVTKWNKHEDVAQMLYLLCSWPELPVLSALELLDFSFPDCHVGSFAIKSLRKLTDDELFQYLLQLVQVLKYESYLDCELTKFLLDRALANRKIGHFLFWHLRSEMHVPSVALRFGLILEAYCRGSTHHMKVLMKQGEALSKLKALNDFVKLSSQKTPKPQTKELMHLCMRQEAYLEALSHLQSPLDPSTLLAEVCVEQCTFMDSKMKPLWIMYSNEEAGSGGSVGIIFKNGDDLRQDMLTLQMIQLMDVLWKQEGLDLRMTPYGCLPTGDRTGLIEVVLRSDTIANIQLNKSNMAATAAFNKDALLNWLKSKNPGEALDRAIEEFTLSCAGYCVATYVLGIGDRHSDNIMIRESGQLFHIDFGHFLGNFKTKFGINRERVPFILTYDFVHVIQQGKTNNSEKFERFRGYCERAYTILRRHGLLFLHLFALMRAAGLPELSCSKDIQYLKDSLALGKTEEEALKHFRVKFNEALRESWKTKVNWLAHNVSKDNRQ
The data set can be described thus: Inhibition of PI3Kdelta.

Data set [4] has as its system NCI-H460. Briefly: Cytotoxicity against human NCI-H460 cells harboring PI3KCA mutation by MTT assay. Format: functional, cell-based.
The subject of data set [5] is NCI-H1975. Briefly: Cytotoxicity against human NCI-H1975 cells harboring PI3KCA mutation by MTT assay. It is filed as functional, cell-based. For orientation: Tetrazolium assays rely on reduction of a dye to a coloured formazan, in cell work by metabolically active cells.
The subject of data set [6] is NCI-H23. Briefly: Cytotoxicity against human NCI-H23 cells harboring PTEN mutation by MTT assay. Format: functional, cell-based.
Data set [7] has as its system NCI-H1650. The data set can be described thus: Cytotoxicity against PTEN deficient human NCI-H1650 cells by MTT assay. Format: functional, cell-based.
The target of data set [8] is T3, Serine/threonine-protein kinase mTOR (Homo sapiens, UniProt P42345). Briefly: Inhibition of mTOR.
In data set [9] the target is T1, Phosphatidylinositol 4,5-bisphosphate 3-kinase catalytic subunit alpha isoform. Briefly: Inhibition of PI3Kalpha-mediated AKT phosphorylation at S473 by cell based assay.
Data set [10] in a line: Metabolic stability in rat liver microsomes assessed as extraction ratio. Format: ADME, Microsome. As to conditions: read-out: ERH. (Microsomes from liver hold many membrane-bound enzymes, among them those of drug oxidation.)
Data set [11] in a line: Metabolic stability in mouse liver microsomes assessed as extraction ratio. It is filed as ADME, Microsome. The note with it: read-out: ERH.
The test system of data set [12] is MDR1 (human). The data set can be described thus: Efflux ratio of permeability from basolateral to apical side to apical to basolateral side of dog RRCK cells expressing human MDR1. It is filed as ADME, cell-based, Canis lupus familiaris, MDCKII-LE.
Data set [13] deals with T3, Serine/threonine-protein kinase mTOR. Briefly: Inhibition of mTOR at 1 uM.
For data set [14], the target named is T4, CYP1A2 (Homo sapiens, UniProt P05177).
T4 sequence (P05177 whole entry): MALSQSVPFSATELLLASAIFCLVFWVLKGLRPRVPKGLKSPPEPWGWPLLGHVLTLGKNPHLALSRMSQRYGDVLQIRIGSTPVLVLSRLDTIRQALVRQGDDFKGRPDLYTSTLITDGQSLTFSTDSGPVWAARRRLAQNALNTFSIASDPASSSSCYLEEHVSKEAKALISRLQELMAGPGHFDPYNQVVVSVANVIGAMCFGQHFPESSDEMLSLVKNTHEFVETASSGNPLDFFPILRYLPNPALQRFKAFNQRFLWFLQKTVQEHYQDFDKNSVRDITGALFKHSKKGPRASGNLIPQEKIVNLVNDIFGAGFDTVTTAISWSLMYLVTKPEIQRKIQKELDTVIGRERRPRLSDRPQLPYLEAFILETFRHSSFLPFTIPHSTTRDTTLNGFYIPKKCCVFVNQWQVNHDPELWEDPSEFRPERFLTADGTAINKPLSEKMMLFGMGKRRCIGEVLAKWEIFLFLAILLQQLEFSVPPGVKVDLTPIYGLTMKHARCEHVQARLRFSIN
Briefly: Inhibition of CYP1A2 at 3 uM. Format: ADME.

Data set [15] addresses CYP2C9 (Homo sapiens, UniProt P11712). Briefly: Inhibition of CYP2C9 at 3 uM. It is filed as ADME.
In data set [16] the target is CYP2D6 (Homo sapiens, UniProt P10635). Briefly: Inhibition of CYP2D6 at 3 uM. Format: ADME.
CYP2D6, sequence (P10635 whole entry): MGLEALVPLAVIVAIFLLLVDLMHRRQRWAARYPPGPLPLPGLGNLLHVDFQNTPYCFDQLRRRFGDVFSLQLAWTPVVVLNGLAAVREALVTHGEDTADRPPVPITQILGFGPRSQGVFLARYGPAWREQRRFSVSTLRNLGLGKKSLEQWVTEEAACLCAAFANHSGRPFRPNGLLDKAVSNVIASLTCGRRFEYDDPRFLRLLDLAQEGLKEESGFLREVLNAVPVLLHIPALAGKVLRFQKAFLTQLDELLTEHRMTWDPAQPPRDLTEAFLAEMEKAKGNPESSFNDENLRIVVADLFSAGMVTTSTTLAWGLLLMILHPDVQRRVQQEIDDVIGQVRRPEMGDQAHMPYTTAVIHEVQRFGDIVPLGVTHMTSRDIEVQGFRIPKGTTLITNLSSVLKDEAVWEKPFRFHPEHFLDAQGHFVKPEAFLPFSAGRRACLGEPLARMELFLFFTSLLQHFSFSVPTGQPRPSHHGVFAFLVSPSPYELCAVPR
Data set [17] has as its target CYP3A4 (Homo sapiens, UniProt P08684). The data set can be described thus: Inhibition of CYP3A4 at 3 uM. It is filed as ADME.
The nature of data set [18]: Drug excretion in bile duct cannulated rat bile. It is filed as ADME. The note with it: read-out: Drug excretion.
A short description of data set [19]: Drug excretion in bile duct cannulated rat urine. As to conditions: read-out: Drug excretion. Format: ADME.

In general, Ki refers to the equilibrium dissociation constant of an inhibitor or competing ligand from its target. Usually inhibition stands for the change of the read-out against control, counted positive when it falls. The term IC50 denotes the concentration needed to halve the response being measured. A word on the efflux ratio: it is the permeability from basolateral to apical divided by that in the opposite direction, in the common usage.

Structures are written as SMILES. Activity calls are given as the source filed them. The calls are words filed in the database; no cut-off is given here.

T1 sequence (P42336 whole entry, canonical isoform): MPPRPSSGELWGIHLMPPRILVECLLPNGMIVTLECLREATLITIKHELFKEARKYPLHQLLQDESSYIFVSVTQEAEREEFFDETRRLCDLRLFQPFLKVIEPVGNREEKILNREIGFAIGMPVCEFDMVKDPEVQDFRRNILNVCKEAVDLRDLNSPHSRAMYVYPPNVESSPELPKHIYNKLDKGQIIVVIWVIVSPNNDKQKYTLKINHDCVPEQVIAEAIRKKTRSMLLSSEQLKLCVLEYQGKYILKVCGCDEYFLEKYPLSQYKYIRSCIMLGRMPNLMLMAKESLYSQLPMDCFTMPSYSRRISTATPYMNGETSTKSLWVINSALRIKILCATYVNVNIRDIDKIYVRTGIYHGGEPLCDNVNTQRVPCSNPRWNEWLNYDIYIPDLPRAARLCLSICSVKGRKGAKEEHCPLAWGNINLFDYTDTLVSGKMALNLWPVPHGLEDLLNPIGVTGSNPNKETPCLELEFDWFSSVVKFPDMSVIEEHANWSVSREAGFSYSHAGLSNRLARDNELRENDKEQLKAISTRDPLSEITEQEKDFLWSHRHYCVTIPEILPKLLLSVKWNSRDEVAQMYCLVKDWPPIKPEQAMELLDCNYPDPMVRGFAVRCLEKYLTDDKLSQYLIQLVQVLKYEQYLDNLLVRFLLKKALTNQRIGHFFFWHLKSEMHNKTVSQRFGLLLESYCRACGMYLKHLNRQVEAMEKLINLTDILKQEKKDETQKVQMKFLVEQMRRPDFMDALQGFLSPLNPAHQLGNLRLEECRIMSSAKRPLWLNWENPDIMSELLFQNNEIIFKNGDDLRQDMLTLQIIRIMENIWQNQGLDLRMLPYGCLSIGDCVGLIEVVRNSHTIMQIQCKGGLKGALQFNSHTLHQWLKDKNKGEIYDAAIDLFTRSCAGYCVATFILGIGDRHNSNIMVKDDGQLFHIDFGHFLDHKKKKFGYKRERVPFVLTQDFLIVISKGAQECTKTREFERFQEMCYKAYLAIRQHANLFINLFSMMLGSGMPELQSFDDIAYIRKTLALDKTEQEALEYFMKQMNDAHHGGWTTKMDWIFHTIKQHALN
CYP2C9, sequence (P11712 whole entry): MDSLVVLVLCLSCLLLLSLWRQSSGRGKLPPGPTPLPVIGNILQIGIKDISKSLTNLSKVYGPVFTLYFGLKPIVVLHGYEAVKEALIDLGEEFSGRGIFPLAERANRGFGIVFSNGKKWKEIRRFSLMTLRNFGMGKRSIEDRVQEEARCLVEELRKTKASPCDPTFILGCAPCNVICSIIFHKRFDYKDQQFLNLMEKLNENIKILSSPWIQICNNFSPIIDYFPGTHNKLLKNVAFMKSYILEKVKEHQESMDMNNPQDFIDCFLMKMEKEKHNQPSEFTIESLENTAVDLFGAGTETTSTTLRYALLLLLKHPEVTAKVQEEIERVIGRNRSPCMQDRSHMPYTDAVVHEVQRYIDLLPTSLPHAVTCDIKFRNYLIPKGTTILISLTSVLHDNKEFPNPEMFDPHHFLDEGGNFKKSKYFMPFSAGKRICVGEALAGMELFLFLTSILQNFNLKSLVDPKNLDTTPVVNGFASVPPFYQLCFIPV
CYP3A4, sequence (P08684 whole entry): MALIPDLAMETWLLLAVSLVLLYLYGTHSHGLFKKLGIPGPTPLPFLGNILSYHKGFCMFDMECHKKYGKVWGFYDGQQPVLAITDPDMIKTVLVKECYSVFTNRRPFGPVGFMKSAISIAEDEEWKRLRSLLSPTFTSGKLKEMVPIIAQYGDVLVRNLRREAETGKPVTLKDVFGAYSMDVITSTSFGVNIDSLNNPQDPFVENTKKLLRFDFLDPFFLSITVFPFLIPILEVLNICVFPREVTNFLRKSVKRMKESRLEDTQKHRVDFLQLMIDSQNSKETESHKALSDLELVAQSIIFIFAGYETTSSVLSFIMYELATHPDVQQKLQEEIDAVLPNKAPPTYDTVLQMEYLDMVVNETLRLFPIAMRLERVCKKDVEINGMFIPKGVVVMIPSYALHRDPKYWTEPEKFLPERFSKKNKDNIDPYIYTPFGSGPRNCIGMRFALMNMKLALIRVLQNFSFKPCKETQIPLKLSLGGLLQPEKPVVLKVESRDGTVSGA

Consider `N#Cc1c(N2CCOCC2)sc(C(=O)O)c1-c1ccc(Cl)cc1`, for which affinity in data set [1] was put at a Ki of 230 nM.

For `N#Cc1c(N2CCOCC2)sc(-c2cn[nH]n2)c1-c1ccc(Cl)cc1`, in [2], the hepatic extraction ratio came to 0.7. In [1], the affinity corresponds to a Ki of 3 nM.

For `N#Cc1ccc(-c2c(-c3ncn[nH]3)sc(N3CCOCC3)c2C#N)c(F)c1`, the inhibition result in data set [3] is “Active”.

Consider `N#Cc1c(N2CCOCC2)sc(-c2cc[nH]n2)c1-c1ccc(Cl)cc1`, for which, in [2], the hepatic extraction ratio stood at 0.7. The compound further came in with a Ki in data set [1] of 1.8 nM.

Turning to `Cc1nnc(-c2sc(N3CCOCC3)c(C#N)c2-c2ccc(Cl)cc2)o1`, the Ki in data set [1] was 1280 nM.

In data set [1], `N#Cc1c(N2CCOCC2)sc(-c2cn[nH]c2)c1-c1ccc(Cl)cc1` gave a Ki of 175 nM.

For the compound `N#Cc1c(N2CCOCC2)sc(-c2ncn[nH]2)c1-c1ccc(Cl)cc1Cl`, the outcome in [4], in data set [5], in [6] and in [7] was Active. In addition, in data set [3], the inhibition entry is “Active”.

As to `N#Cc1c(N2CCOCC2)sc(-c2nc[nH]n2)c1-c1ccc(Cl)cc1`, the hepatic extraction ratio in data set [2] stood at 0.3. For the same compound, the Ki in [1] was 1.7 nM; in data set [8] it was 434 nM. Moreover, the IC50 in data set [9] was determined as 73 nM.

Regarding `N#Cc1ccc(-c2c(-c3nnc[nH]3)sc(N3CCOCC3)c2C#N)c(F)c1`, the results for the hepatic extraction ratio in data set [2], in data set [10] and in data set [11] were 0.35, 0.529 and 0.639, respectively. For the same compound, the values for the Ki in [1] and in data set [8] were 0.6 nM and 1440 nM, respectively. Further, the IC50 in [9] came to 79 nM. The efflux ratio in data set [12] stood at 2.6.

In the case of `N#Cc1c(N2CCOCC2)sc(C(N)=O)c1-c1ccc(Cl)cc1`, the affinity in data set [1] corresponds to a Ki of 13 nM. The same compound gave an IC50 in [9] of 760 nM. The same compound had an inhibition in data set [13] of 47%.

For the compound `N#Cc1c(N2CCOCC2)sc(-c2nnc[nH]2)c1-c1ccc(Cl)cc1Cl`, the hepatic extraction ratio was 0.3 in data set [2], 0.89 in data set [10] and 0.88 in data set [11]. For the same compound, the figures for the Ki in [1] and in data set [8] were 0.35 nM and 2470 nM, respectively. Further, the IC50 in data set [9] stood at 35 nM. The efflux ratio in data set [12] was found to be 2.56. Moreover, the inhibition at 3 µM in [14], in data set [15], in [16] and in data set [17] was less than 30% in each case. The dose excreted in data set [18] and in [19] was less than 1% in each case.
